System: HEK-293T
Assay: Multiplex assay against HEK293T;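 as to Population Tubulin-Different-Phenotype (%): share of the cells with healthy nuclei that show this phenotype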
Format: toxicity, cell-based
Conditions: human
Summary of the method: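 Four dyes were applied at seeding to live cells: Hoechst33342, BioTracker Green Microtubule Cytoskeleton Dye, MitoTracker Red and Annexin V Alexa Fluor 680. Imaging after compound addition used a CQ1 microscope at 37°C and 5% CO2. CellPathfinder machine-learning gating then sorted cells into Hoechst high-intensity objects or normal cells, normal cells into healthy, pyknosed or fragmented nuclei, and pyknosed cells into mitotic or apoptotic, with tubulin, mitochondrial-mass and membrane-permeability phenotypes given as per cents of healthy-nucleus cells.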

[1] = 12 h, 1 µM, compound concentration 1 uM, replicate 1
[2] = 12 h, 1 µM, compound concentration 1 uM, replicate 2
[3] = 12 h, 10 µM, compound concentration 10 uM, replicate 1
[4] = 12 h, 10 µM, compound concentration 10 uM, replicate 2
[5] = 24 h, 1 µM, compound concentration 1 uM, replicate 1
[6] = 24 h, 1 µM, compound concentration 1 uM, replicate 2
[7] = 24 h, 10 µM, compound concentration 10 uM, replicate 1
[8] = 24 h, 10 µM, compound concentration 10 uM, replicate 2
[9] = 48 h, 1 µM, compound concentration 1 uM, replicate 1
[10] = 48 h, 1 µM, compound concentration 1 uM, replicate 2
[11] = 48 h, 10 µM, compound concentration 10 uM, replicate 1
[12] = 48 h, 10 µM, compound concentration 10 uM, replicate 2

SMILES: COc1cc2ncn(-c3cc(OCc4ccccc4C(F)(F)F)c(C(N)=O)s3)c2cc1OC [GW843682X]
- Population Apoptotic (%) [1]: 62%
- Population Fragmented Nuclei (%) [1]: 14%
- Population Healthy Nuclei (%) [1]: 44%
- Population Hoechst High Intensity Objects (%) [1]: 13%
- Population Membrane Permeable-Phenotype (%) [1]: 5%
- Population Mitochondria Different-Phenotype (%) [1]: 84%
- Population Mitotic Cells (%) [1]: 37%
- Population Normal (%) [1]: 86%
- Population Pyknosed Nuclei (%) [1]: 40%
- Population Tubulin-Different-Phenotype (%) [1]: 64%
- Total Cell Count [1]: 252
- Population Apoptotic (%) [2]: 25%
- Population Fragmented Nuclei (%) [2]: 4%
- Population Healthy Nuclei (%) [2]: 38%
- Population Hoechst High Intensity Objects (%) [2]: 2%
- Population Membrane Permeable-Phenotype (%) [2]: 11%
- Population Mitochondria Different-Phenotype (%) [2]: 34%
- Population Mitotic Cells (%) [2]: 74%
- Population Normal (%) [2]: 97%
- Population Pyknosed Nuclei (%) [2]: 56%
- Population Tubulin-Different-Phenotype (%) [2]: 47%
- Total Cell Count [2]: 208
- Population Apoptotic (%) [3]: 57%
- Population Fragmented Nuclei (%) [3]: 12%
- Population Healthy Nuclei (%) [3]: 54%
- Population Hoechst High Intensity Objects (%) [3]: 14%
- Population Membrane Permeable-Phenotype (%) [3]: 9%
- Population Mitochondria Different-Phenotype (%) [3]: 97%
- Population Mitotic Cells (%) [3]: 42%
- Population Normal (%) [3]: 85%
- Population Pyknosed Nuclei (%) [3]: 33%
- Population Tubulin-Different-Phenotype (%) [3]: 97%
- Total Cell Count [3]: 272
- Population Apoptotic (%) [4]: 31%
- Population Fragmented Nuclei (%) [4]: 11%
- Population Healthy Nuclei (%) [4]: 50%
- Population Hoechst High Intensity Objects (%) [4]: 4%
- Population Membrane Permeable-Phenotype (%) [4]: 11%
- Population Mitochondria Different-Phenotype (%) [4]: 88%
- Population Mitotic Cells (%) [4]: 68%
- Population Normal (%) [4]: 96%
- Population Pyknosed Nuclei (%) [4]: 38%
- Population Tubulin-Different-Phenotype (%) [4]: 99%
- Total Cell Count [4]: 250
- Population Apoptotic (%) [5]: 56%
- Population Fragmented Nuclei (%) [5]: 11%
- Population Healthy Nuclei (%) [5]: 39%
- Population Hoechst High Intensity Objects (%) [5]: 19%
- Population Membrane Permeable-Phenotype (%) [5]: 7%
- Population Mitochondria Different-Phenotype (%) [5]: 81%
- Population Mitotic Cells (%) [5]: 43%
- Population Normal (%) [5]: 80%
- Population Pyknosed Nuclei (%) [5]: 49%
- Population Tubulin-Different-Phenotype (%) [5]: 73%
- Total Cell Count [5]: 252
- Population Apoptotic (%) [6]: 24%
- Population Fragmented Nuclei (%) [6]: 5%
- Population Healthy Nuclei (%) [6]: 41%
- Population Hoechst High Intensity Objects (%) [6]: 4%
- Population Membrane Permeable-Phenotype (%) [6]: 3%
- Population Mitochondria Different-Phenotype (%) [6]: 43%
- Population Mitotic Cells (%) [6]: 75%
- Population Normal (%) [6]: 95%
- Population Pyknosed Nuclei (%) [6]: 53%
- Population Tubulin-Different-Phenotype (%) [6]: 65%
- Total Cell Count [6]: 205
- Population Apoptotic (%) [7]: 71%
- Population Fragmented Nuclei (%) [7]: 11%
- Population Healthy Nuclei (%) [7]: 57%
- Population Hoechst High Intensity Objects (%) [7]: 15%
- Population Membrane Permeable-Phenotype (%) [7]: 6%
- Population Mitochondria Different-Phenotype (%) [7]: 96%
- Population Mitotic Cells (%) [7]: 28%
- Population Normal (%) [7]: 84%
- Population Pyknosed Nuclei (%) [7]: 31%
- Population Tubulin-Different-Phenotype (%) [7]: 90%
- Total Cell Count [7]: 270
- Population Apoptotic (%) [8]: 57%
- Population Fragmented Nuclei (%) [8]: 14%
- Population Healthy Nuclei (%) [8]: 53%
- Population Hoechst High Intensity Objects (%) [8]: 3%
- Population Membrane Permeable-Phenotype (%) [8]: 3%
- Population Mitochondria Different-Phenotype (%) [8]: 95%
- Population Mitotic Cells (%) [8]: 42%
- Population Normal (%) [8]: 96%
- Population Pyknosed Nuclei (%) [8]: 32%
- Population Tubulin-Different-Phenotype (%) [8]: 96%
- Total Cell Count [8]: 264
- Population Apoptotic (%) [9]: 53%
- Population Fragmented Nuclei (%) [9]: 17%
- Population Healthy Nuclei (%) [9]: 31%
- Population Hoechst High Intensity Objects (%) [9]: 17%
- Population Membrane Permeable-Phenotype (%) [9]: 3%
- Population Mitochondria Different-Phenotype (%) [9]: 84%
- Population Mitotic Cells (%) [9]: 46%
- Population Normal (%) [9]: 82%
- Population Pyknosed Nuclei (%) [9]: 50%
- Population Tubulin-Different-Phenotype (%) [9]: 72%
- Total Cell Count [9]: 248
- Population Apoptotic (%) [10]: 55%
- Population Fragmented Nuclei (%) [10]: 7%
- Population Healthy Nuclei (%) [10]: 63%
- Population Hoechst High Intensity Objects (%) [10]: 2%
- Population Membrane Permeable-Phenotype (%) [10]: 13%
- Population Mitochondria Different-Phenotype (%) [10]: 36%
- Population Mitotic Cells (%) [10]: 44%
- Population Normal (%) [10]: 97%
- Population Pyknosed Nuclei (%) [10]: 29%
- Population Tubulin-Different-Phenotype (%) [10]: 67%
- Total Cell Count [10]: 220
- Population Apoptotic (%) [11]: 72%
- Population Fragmented Nuclei (%) [11]: 18%
- Population Healthy Nuclei (%) [11]: 46%
- Population Hoechst High Intensity Objects (%) [11]: 12%
- Population Membrane Permeable-Phenotype (%) [11]: 3%
- Population Mitochondria Different-Phenotype (%) [11]: 96%
- Population Mitotic Cells (%) [11]: 27%
- Population Normal (%) [11]: 87%
- Population Pyknosed Nuclei (%) [11]: 34%
- Population Tubulin-Different-Phenotype (%) [11]: 85%
- Total Cell Count [11]: 260
- Population Apoptotic (%) [12]: 59%
- Population Fragmented Nuclei (%) [12]: 7%
- Population Healthy Nuclei (%) [12]: 42%
- Population Hoechst High Intensity Objects (%) [12]: 4%
- Population Membrane Permeable-Phenotype (%) [12]: 7%
- Population Mitochondria Different-Phenotype (%) [12]: 92%
- Population Mitotic Cells (%) [12]: 40%
- Population Normal (%) [12]: 95%
- Population Pyknosed Nuclei (%) [12]: 50%
- Population Tubulin-Different-Phenotype (%) [12]: 92%
- Total Cell Count [12]: 247

Source: ChEMBL document CHEMBL4689842, “EUbOPEN Chemogenomics Library wave 1” (2021)
